Source: publication PMC6408981 (Neuropharmacology, 2018)

How the values were obtained:
[1] = molecular target: T1, PPAR-α (Mus musculus, UniProt P23204); assay: PPAR-α luciferase assay in COS-7 cells; type: cell-based; conditions: 18 h
T1 sequence (P23204 1-468): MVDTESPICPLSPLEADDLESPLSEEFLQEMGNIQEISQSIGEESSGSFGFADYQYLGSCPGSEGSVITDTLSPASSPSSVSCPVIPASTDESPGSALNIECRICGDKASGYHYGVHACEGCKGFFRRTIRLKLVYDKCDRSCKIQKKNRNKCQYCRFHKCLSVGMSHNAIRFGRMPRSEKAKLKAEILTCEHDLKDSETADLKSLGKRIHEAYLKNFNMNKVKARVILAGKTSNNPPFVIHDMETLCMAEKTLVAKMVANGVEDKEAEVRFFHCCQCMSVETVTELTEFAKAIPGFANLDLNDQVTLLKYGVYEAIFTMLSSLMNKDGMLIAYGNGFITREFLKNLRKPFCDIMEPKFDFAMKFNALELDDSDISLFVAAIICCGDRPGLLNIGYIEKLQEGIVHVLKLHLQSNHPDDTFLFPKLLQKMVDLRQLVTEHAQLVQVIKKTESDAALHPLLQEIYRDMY
Procedure, shortened: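 COS-7 cells in DMEM with 10% FBS were transfected by lipofection with mouse PPAR-α (25 ng), PPRE×3-TK-luciferase (300 ng), β-galactosidase control (100 ng) and empty pcDNA3 (75 ng) per well. Next day the medium was replaced with compound-containing medium for 18 h. Firefly luciferase chemiluminescence was normalised to β-galactosidase activity and compared by Welch-corrected t-test.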

[2] = system: ICR mice; assay: Cumulative CP55,940 dose-response study; type: in vivo, mouse
Procedure, shortened: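 Male ICR mice (6–8 weeks, 27–32 g) received test compound (60 mg/kg i.p.) or vehicle 10 min before the first CP55,940 dose. Further doses followed every 40 min. Bar-test catalepsy, tail-flick and rectal temperature were measured at baseline and 30 min after each dose. Analysis was two-way ANOVA with Sidak post-hoc.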

[3] = system: mice; conditions: ref Jackson et al., 2017; cited from earlier work
[4] = system: dependent smokers; conditions: ref Perkins et al., 2016; cited from earlier work
[5] = system: ICR mice; assay: Nicotine conditioned place preference; type: in vivo, mouse
Procedure, shortened: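 Male ICR mice underwent unbiased three-chamber CPP. Day 1: 5-min middle-chamber habituation, then 15 min free access as baseline. Days 2–4: two 20-min conditioning sessions daily, 4 h apart. Controls got saline in both large chambers, with i.p. pretreatment 15 min before. Day 5: 15-min drug-free test. Score = test minus baseline time on the paired side.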

[6] = system: ICR mice; conditions: ref Ignatowska-Jankowska et al., 2015; cited from earlier work
[7] = system: nicotine-dependent mice; assay: Mecamylamine-precipitated nicotine withdrawal; type: in vivo, mouse
Procedure, shortened: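 Male ICR mice (6–8 weeks, 27–32 g) had s.c. minipumps implanted under isoflurane, delivering nicotine 24 mg/kg/day or saline for 14 days. On day 15 they got the test compound i.p. (10, 30 or 60 mg/kg) or vehicle, then mecamylamine 2 mg/kg s.c. at 15 min. From 25 min, blinded scoring: 5 min elevated plus maze (open/closed-arm time, arm crosses), then 20 min somatic signs; n = 7–8/group.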

[8] = system: rats; conditions: ref Chaturvedi et al., 2006; cited from earlier work
[9] = molecular target: human recombinant CB2 receptor (Homo sapiens, UniProt P34972); assay: Cannabinoid receptor binding, [3H]-CP-55,940 displacement, CB2
Procedure, shortened: (§1)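 Membranes from HEK-293 cells stably expressing the human receptor (CB1 Bmax 2.5, CB2 Bmax 4.7 pmol/mg protein) were incubated with test compound and [3H]-CP-55,940 for 90 min at 30 °C. […] Nonspecific binding was defined with 10 μM WIN 55212-2. Ki came from IC50 via Cheng-Prusoff; at least 3 experiments, mean ± SEM.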

[10] = molecular target: human recombinant CB1 receptor (Homo sapiens, UniProt P21554); assay: Cannabinoid receptor binding, [3H]-CP-55,940 displacement, CB1
Procedure, shortened: as §1

[11] = system: ICR mice; assay: Morphine conditioned place preference; type: in vivo, mouse; conditions: OlGly i.p. pretreatment, morphine 10 mg/kg s.c. (methods)
Procedure, shortened: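 Unbiased three-chamber CPP in male ICR mice. Day 1 baseline: 15 min free access after 5-min habituation. Days 2–4: twice-daily conditioning, 4 h apart and counterbalanced. Test compound or vehicle was given i.p. 15 min before morphine (10 mg/kg s.c.); 30-min sessions began 15 min after morphine. Day 5: 15-min drug-free test. Score = test minus baseline time in the morphine-paired side.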

[12] = system: ICR mice; assay: Tetrad behavioral assessment; type: in vivo, mouse; conditions: for Distance traveled / Speed / Time immobile: 10 min recording starting 5 min after injection; for Δ rectal temperature / Catalepsy / Antinociception: 30 min after injection; for Catalepsy: bar test; for Antinociception: tail withdrawal
Procedure, shortened: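 Mice were acclimated at least 1 h, then baseline tail-withdrawal latency and body temperature were taken. Test compound or vehicle was given i.p.; 30 min later came bar-test catalepsy (immobility over 60 s), tail withdrawal (%MPE with 10 cutoff) and Δ temperature. Locomotor: 5 min post-dose, distance (cm) and immobile time (s) were video-tracked for 10 min. Analysis: one-way ANOVA, Dunnett.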

[13] = OlGly levels in plasma and brain regions after i.p. injection; type: in vivo, mouse
Procedure, shortened: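 ICR mice received test compound (60 mg/kg i.p.) or vehicle. After 15 min, plasma, insular cortex, hippocampus and hypothalamus were collected. Samples were extracted with chloroform/methanol/50 mM Tris-HCl pH 7.5 (2:1:1) containing deuterated internal standards. Quantification was by isotope-dilution LC-MS (C18 column, isocratic methanol/water/acetic acid, positive ESI).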

[14] = molecular target: T2, fatty acid amide hydrolase (Rattus norvegicus, UniProt P97612); assay: AEA hydrolysis by rat brain membranes; type: biochemical
T2 sequence (P97612 1-579): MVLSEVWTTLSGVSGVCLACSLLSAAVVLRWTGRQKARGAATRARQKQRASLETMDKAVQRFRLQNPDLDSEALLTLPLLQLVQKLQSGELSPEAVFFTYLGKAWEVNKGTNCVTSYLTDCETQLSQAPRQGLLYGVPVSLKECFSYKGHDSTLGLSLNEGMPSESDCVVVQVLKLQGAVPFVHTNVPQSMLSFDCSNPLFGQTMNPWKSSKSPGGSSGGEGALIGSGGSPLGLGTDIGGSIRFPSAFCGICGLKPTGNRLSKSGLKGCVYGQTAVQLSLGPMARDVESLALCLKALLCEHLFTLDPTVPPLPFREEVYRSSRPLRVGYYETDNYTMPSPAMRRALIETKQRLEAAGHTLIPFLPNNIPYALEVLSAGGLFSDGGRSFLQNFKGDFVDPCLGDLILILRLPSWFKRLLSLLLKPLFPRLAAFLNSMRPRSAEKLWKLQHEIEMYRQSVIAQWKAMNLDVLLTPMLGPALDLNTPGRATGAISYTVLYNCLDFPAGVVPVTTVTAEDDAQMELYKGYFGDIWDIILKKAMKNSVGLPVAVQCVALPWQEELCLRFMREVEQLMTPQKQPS

[15] = system: smokers; conditions: clinical trials; ref Robinson et al., 2017; cited from earlier work
[16] = 60 mg/kg i.p., 15 min after injection, ICR mice

Sequence of human recombinant CB2 receptor (P34972 whole entry): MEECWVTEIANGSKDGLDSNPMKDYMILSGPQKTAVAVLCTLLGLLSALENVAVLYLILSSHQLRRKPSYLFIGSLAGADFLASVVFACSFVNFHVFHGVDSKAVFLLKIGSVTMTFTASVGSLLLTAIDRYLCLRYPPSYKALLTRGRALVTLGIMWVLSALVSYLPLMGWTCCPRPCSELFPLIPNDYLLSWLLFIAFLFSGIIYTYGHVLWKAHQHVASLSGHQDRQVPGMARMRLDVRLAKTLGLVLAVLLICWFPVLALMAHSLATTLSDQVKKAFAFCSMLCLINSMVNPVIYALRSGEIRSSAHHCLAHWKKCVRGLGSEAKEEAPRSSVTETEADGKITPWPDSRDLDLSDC
Sequence of human recombinant CB1 receptor (P21554 whole entry): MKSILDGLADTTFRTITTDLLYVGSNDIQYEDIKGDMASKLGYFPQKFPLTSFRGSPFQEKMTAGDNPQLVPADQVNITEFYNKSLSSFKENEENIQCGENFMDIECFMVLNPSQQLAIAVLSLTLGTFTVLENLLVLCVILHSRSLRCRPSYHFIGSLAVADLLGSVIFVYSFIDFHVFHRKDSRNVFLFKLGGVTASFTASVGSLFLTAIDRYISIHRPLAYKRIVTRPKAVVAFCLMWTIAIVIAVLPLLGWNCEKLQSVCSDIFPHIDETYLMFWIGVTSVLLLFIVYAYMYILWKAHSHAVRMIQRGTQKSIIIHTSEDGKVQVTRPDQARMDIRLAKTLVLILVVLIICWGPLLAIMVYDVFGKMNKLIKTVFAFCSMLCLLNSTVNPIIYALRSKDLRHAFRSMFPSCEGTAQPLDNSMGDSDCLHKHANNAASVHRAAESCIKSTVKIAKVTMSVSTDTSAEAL

Compound: CC(C)(Sc1ccc(CCN(CCCCC2CCCCC2)C(=O)NC2CCCCC2)cc1)C(=O)O [GW7647, reference compound]
- Luciferase activity compared to DMSO ([1]; GW7647 10 mM as printed in Fig. 6): significantly increased luciferase activity

Compound: (−)-cis-3-[2-hydroxy-4-(1,1-dimethylheptyl)phenyl]-trans-4-(3-hydroxypropyl)-cyclohexanol [CP55,940, reference compound]
- Catalepsy, antinociception and hypothermia ([2]; cumulative 0, 0.3, 1 and 3 mg/kg i.p., vehicle-pretreated mice): dose-dependently induced

Compound: CC(C)OC(=O)C(C)(C)Oc1ccc(C(=O)c2ccc(Cl)cc2)cc1 [fenofibrate]
- Reversal of nicotine withdrawal [3]: failed to reverse nicotine withdrawal
- Ability to stop smoking during a brief practice quit period [4]: did not facilitate the ability to stop smoking

Compound: CCC(=O)NC[C@H](Cc1ccc(OCCc2nc(-c3ccccc3)oc2C)cc1)N/C(C)=C\C(=O)c1ccc(C(F)(F)F)cc1 [GW6471, N-((2S)-2-(((1Z)-1-methyl-3-oxo-3-(4-(trifluoromethyl)phenyl)prop-1-enyl)amino)-3-(4-(2-(5-methyl2phenyl-1,3-oxazol-4-yl)ethoxy)phenyl)propyl)propanamide, reference compound]
- Effect on OlGly blockade of nicotine CPP ([5]; GW6471 2 mg/kg i.p. 30 min before OlGly, mice): fully prevented OlGly blockade of nicotine CPP

Compound: Cc1ccc2c(C(C[N+](=O)[O-])c3cccs3)c(-c3ccccc3)[nH]c2c1 (stereo not shown) [ZCZ011]
- Shift of the CP55,940 dose-response curve (antinociceptive, cataleptic, hypothermic effects) [6]: elicited a leftward shift

Compound: CCCCCCCC/C=C\CCCCCCCC(=O)NCC(=O)O [OlGly, N-oleoyl-glycine]
- Number of mecamylamine-precipitated somatic withdrawal signs ([7]; 60 mg/kg i.p., nicotine-dependent mice): attenuated the number of mecamylamine-precipitated somatic withdrawal signs
- Overt behavioral alterations in control mice ([7]; control mice continuously infused with saline): did not elicit overt behavioral alterations
- Development of nicotine-induced CPP ([5]; i.p. 15 min before nicotine 0.5 mg/kg s.c. on conditioning days, mice): dose-dependently prevented the development of nicotine-induced CPP
- Place preference in saline-treated mice ([5]; saline-treated mice): did not affect place preference
- Locomotor activity [8]: decreases locomotor activity
- Reduction of body temperature [8]: 1.5–2.0 °C
- IC50 [9]: > 50 µM
- Ki [9]: > 50 µM
- CB2 displacement produced by maximum dose tested (50 μM) ([9]; 50 μM): 15.5 ± 6.40%
- IC50 [10]: 45.5 ± 5.1 µM
- Ki [10]: 27.8 ± 3.1 µM
- CB1 displacement produced by maximum dose tested (50 μM) ([10]; 50 μM): 55.9 ± 7.3%
- Morphine CPP [11]: did not carry over to morphine CPP
- Distance traveled ([12]; 10 mg/kg i.p.): 24.3 ±1.2 cm
- Speed ([12]; 10 mg/kg i.p.): 8.1 ± 0.4 cm/s
- Time immobile ([12]; 10 mg/kg i.p.): 8.6 ± 1.6 s
- Δ rectal temperature ([12]; 10 mg/kg i.p.): −0.90 ± 0.19 °C
- Catalepsy ([12]; 10 mg/kg i.p.): 0.0 s
- Antinociception ([12]; 10 mg/kg i.p.): 12.0± 6.6 %MPE
- Distance traveled ([12]; 30 mg/kg i.p.): 21.5±1.7 cm
- Speed ([12]; 30 mg/kg i.p.): 7.2 ± 0.6 cm/s
- Time immobile ([12]; 30 mg/kg i.p.): 11.8 ± 6.2 s
- Δ rectal temperature ([12]; 30 mg/kg i.p.): −1.13 ± 0.26 °C
- Catalepsy ([12]; 30 mg/kg i.p.): 0.0 s
- Antinociception ([12]; 30 mg/kg i.p.): 6.0 ± 4.5 %MPE
- Distance traveled ([12]; 100 mg/kg i.p.): 18.6±1.5 cm
- Speed ([12]; 100 mg/kg i.p.): 6.21 ± 0.5 cm/s
- Time immobile ([12]; 100 mg/kg i.p.): 17.4 ± 7.3 s
- Δ rectal temperature ([12]; 100 mg/kg i.p.): −0.22 ± 0.5431 °C
- Catalepsy ([12]; 100 mg/kg i.p.): 0.0 s
- Antinociception ([12]; 100 mg/kg i.p.): 25.9±11.0 %MPE
- Shift of the CP55,940 dose-response relationship in the tetrad assay ([2]; OlGly 60 mg/kg i.p. 10 min before first CP55,940 dose, mice): did not alter the dose-response relationship
- OlGly levels in hippocampus [13, 16]: 186.0 ± 60.05 pmol/g
- OlGly levels in hypothalamus [13, 16]: 245.6 ± 108.1 pmol/g
- OlGly levels in insula [13, 16]: 168.0 ± 60.28 pmol/g
- concentration at 15 min ([13]; ICR, mouse, plasma, intraperitoneal, 60 mg/kg): 2000 ± 627 nM
- Luciferase activity compared to DMSO ([1]; OlGly 10 mM, 50 μM and 100 mM as printed in Fig. 6): significantly increased luciferase activity
- IC50 [14]: 8.65 µM
- inhibition at 50 µM ([14]; read-out: FAAH inhibition produced by maximum dose tested (50 μM)): 89.4%

Compound: Cc1c(C(=O)NN2CCCCC2)nn(-c2ccc(Cl)cc2Cl)c1-c1ccc(Cl)cc1 [rimonabant]
- Smoking abstinence compared with placebo [15]: effectively improved smoking abstinence
